The full list was thinned out, with hits kept by preference.
GSH bead fluor: GSH bead compound fluorescence profile; AID 1776; 190,000 compounds, 0.25% hits; GSH beads flow cytometry, compound fluorescence 488/530 nm; hits give high values; fluorescence (KMESF) at 10 µM; in the data active = fluorescence above about 89;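 also: glutathione beads carrying GST-tagged Bcl family fusion proteins plus one bare bead set; values are compound well signal with DMSO vehicle wells as background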
PKD1 inh: PKD1 (human) kinase inhibition; Q15139; PKD1 kinase fluorescence polarization assay; inhibition, % (concentration not given with the values); 200,000 compounds, 0.056% hits; AID 797
Avidin bead fluor: compound fluoresces at 488/530 nm on avidin beads. AID 1775. compound fluorescence 488/530 nm, flow cytometry; hits give high values. fluorescence (KMESF) at 10 µM. 220,000 compounds, 0.38% hits; in the data active = fluorescence above about 47
ABCG2 inh: human ABCG2 inhibition, ABCB1 as counter-screen. IgMXP3 cells, JC-1 efflux, flow cytometry. inhibition, % at 6.6 µM. 190,000 compounds, 0.1% hits. AID 1325;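 active = inhibition above 80%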;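 also: 0% = DMSO and 100% = nicardipine control wells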
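test system = two drug-resistant human cell lines, ABCG2 and ABCB1 | amount = 3 million cells/mL final, two lines in 1:1 ratio | reagent = JC-1 transporter substrate | doses = one concentration, 6.6 µM final | incubation = 10 min at 25 °C | signal = flow cytometric JC-1 green MFI at 530 nm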
Lmaj promast: Leishmania major promastigote growth inhibition; Leishmania major promastigotes, resazurin fluorescence viability; inhibition, % at 10 µM; 200,000 compounds, 9% hits; AID 1063;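 also: promastigotes grown with compound for 44 hours at 28 °C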
ABCB1 inh: inhibitors of human ABCB1 transporter, ABCG2 counter-screen; AID 1326; 190,000 compounds, 0.067% hits; P08183; inhibition, % at 6.6 µM; CCRF-Adr cells, JC-1 efflux, flow cytometry; in the data active = inhibition above about 40%;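 also: 0% = vehicle and 100% = reference inhibitor; higher value means more JC-1 retained so stronger ABCB1 efflux block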
Target sequence (P08183 whole entry, looked up): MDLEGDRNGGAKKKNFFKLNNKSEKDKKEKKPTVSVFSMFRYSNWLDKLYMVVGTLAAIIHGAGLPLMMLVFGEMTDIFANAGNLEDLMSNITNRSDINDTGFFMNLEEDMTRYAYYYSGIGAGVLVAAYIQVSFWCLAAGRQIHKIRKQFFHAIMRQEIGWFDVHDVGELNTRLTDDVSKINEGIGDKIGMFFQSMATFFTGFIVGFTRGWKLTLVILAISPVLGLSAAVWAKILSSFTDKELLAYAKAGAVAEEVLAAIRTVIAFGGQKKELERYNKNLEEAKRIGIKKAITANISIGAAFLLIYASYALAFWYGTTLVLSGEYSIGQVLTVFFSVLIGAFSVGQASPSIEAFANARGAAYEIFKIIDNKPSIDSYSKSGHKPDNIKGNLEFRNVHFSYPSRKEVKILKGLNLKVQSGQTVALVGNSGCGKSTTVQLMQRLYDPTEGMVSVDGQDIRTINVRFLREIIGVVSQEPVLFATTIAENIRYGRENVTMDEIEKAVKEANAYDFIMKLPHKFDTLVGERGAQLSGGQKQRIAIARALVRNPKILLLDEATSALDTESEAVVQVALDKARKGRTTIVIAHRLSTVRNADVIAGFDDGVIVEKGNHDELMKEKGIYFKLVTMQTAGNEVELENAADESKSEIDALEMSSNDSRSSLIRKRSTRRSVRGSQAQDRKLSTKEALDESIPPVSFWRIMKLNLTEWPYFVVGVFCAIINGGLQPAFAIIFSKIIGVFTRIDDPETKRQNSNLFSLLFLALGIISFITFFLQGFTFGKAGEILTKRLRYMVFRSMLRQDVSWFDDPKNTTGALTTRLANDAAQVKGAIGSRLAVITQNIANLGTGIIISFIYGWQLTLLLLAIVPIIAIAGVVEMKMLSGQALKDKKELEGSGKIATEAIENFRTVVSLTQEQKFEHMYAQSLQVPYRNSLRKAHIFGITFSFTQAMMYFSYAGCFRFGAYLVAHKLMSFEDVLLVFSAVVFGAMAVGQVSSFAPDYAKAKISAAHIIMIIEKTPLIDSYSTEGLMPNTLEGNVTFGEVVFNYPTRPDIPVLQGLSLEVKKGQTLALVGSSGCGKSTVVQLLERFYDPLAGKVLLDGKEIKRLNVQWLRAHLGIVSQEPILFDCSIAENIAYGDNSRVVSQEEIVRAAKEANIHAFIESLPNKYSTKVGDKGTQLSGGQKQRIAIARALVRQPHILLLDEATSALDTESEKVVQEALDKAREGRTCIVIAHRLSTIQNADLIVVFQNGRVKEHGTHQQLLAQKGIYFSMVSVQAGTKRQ
An asterisk follows results filed as active; . = no result shown. Rule as the data show it, unless noted: active = inhibition above about 50%; inactive = the rest.

SMILES	GSH bead fluor	PKD1 inh	Avidin bead fluor	ABCG2 inh	Lmaj promast	ABCB1 inh
O=C(Cc1ccccc1)NC1CCN(Cc2ccccc2)CC1	11	1	12	8	82*	2
CC(Oc1cccc(Cl)c1)C(=O)Nc1ccc([N+](=O)[O-])cn1 (centres undefined)	9	-3	15	21	61*	1
COc1ccc(NC(=O)c2ccc3c(c2)NC(=O)CS3)cc1S(=O)(=O)Nc1ccc(Br)cc1	11	-6	17	-2	16	-1
COc1ccc(-n2c(-c3ccc(Br)cc3)c[n+]3c2CCCCC3)cc1	10	-5	20	0	100*	0
CCc1ccccc1OCC(=O)NC1CCCC1	20	-6	8	0	11	0
CCOC(=O)/C(C#N)=N/Nc1c(C)n(C)n(-c2ccccc2)c1=O	11	-4	9	1	2	-1
O=C(CSc1nnc(COc2cccc3cccnc23)o1)N1CCN(C(=O)c2ccco2)CC1	136*	-12	6	-1	-3	0
CC(C)Cc1nnc(NC(=O)CCC(=O)N2CCN(S(=O)(=O)c3ccccc3)CC2)s1	4	-9	12	3	52*	0
COc1cc(/C=N/NC(=O)c2cn(-c3cccc(C)n3)cn2)ccc1O	18	-2	10	1	98*	0
Cn1cnnc1Sc1cc(N2CCN(S(=O)(=O)c3ccccc3)CC2)ccc1[N+](=O)[O-]	23	-5	6	3	4	1
COc1cccc(CN2CCN(C3CSCCSC3)CC2CCO)c1 (centres undefined)	12	-11	12	0	-4	0
COc1ccc(Cn2nnnc2C(c2cccnc2)N2CCN(c3ccc(O)cc3)CC2)cc1 (centres undefined)	26	-4	12	2	94*	0
CS(=O)(=O)c1ccc(Sc2nc3ccccc3s2)c([N+](=O)[O-])c1	8	-5	10	13	80*	1
CC(=O)Nc1ccc(N=Nc2ccc(O)cc2)cc1	5	-16	13	3	52*	1
COc1cc(CNCCO)cc(Cl)c1OCc1ccccc1Cl	21	5	5	0	99*	0
CCCCC(CCC(=O)O)(C(=O)OCC)c1csc(Nc2ccc(OCC)cc2)n1 (centres undefined)	.	.	5	.	.	.
Nc1cc(=O)[nH]c(SCCNS(=O)(=O)c2ccccc2)n1	7	-6	10	0	-9	0
CCOc1ccccc1N(CC(=O)NC(C)(C)C)C(=O)Cn1nnc(-c2ccc(C)o2)n1	10	11	14	1	60*	1
O=C(CSc1nnc(-c2ccccc2)c(-c2ccccc2)n1)N1CCc2ccccc21	23	-10	13	8	57*	2
CCOC(=O)C1CCN(Cc2ccc(N(C)C)cc2)CC1	23	-15	25	1	44	1
O=C1CS/C(=N/N=C/c2c[nH]c3ccccc23)N1	.	.	8	.	.	.
O=C(NCc1cccs1)c1ccc(S(=O)(=O)N2CCOCC2)cc1	13	-2	5	0	-2	0
COc1ccc(C(=O)NC(=S)Nc2ccccc2F)cc1	7	-4	17	-2	64*	0
Cc1cc(C(=O)Nn2c(-c3ccc(Br)cc3)nc3ccccc3c2=O)ccc1[N+](=O)[O-]	13	-1	13	7	5	1
Cc1ccccc1Oc1cc(NC(=O)Cn2cnc([N+](=O)[O-])c2)cc([N+](=O)[O-])c1	10	0	21	1	97*	0
O=c1c2ccccc2n(CC(O)CN2CCCCC2)c2ccccc12 (centres undefined)	.	.	8	.	.	.
O=C(CSc1ccccc1)N(c1ccc(Br)cc1)c1nccs1	4	-4	9	6	67*	2
Oc1ccc(C=Nc2ccc(N3CCOCC3)cc2)c(O)c1	36	-5	6	1	1	0
O=C(Nc1nc2cc3c(cc2s1)OCCO3)c1ccncc1	11	-7	13	1	95*	0
COc1ccc(N2CCN(C(=O)CSc3nnc(COc4cccc5cccnc45)o3)CC2)cc1	10	-2	26	6	7	1
